# Assay results pooled from the literature.
# Compare with care: the assays were run in different laboratories.
# Organism: Mycobacterium tuberculosis
# Observed: microbial growth
Compound,test,system,setting,measurement,value
CCCCCCC#Cc1cncc(-c2nnc(SCc3ccc(Cl)cc3)n2CCO)c1,resazurin,ERDMAN,,IC50,49 µM
COC(=O)OCc1cc2[nH]c(=S)n(Cc3cccnc3)c(=O)c2cc1Cl,,H37RV,,MIC90,3.42 µM
CC[C@@H](CO)NCCN[C@@H](CC)CO,resazurin,H37RV,21 days,MIC,0.25 µg/mL
Nc1c(C(=O)NCc2ccc(F)cc2)sc2nc(-c3ccccc3)ccc12,,H37RV,,IC50,> 100 µM
Clc1ccc(CCNc2cc(-c3ccccn3)nc3nnc(C4CC4)n23)cc1,,H37RV,,MIC,36 µM
CO[C@H]1/C=C/O[C@@]2(C)Oc3c(C)c(O)c4c(O)c(c(/C=N/N5CCN(C)CC5)c(O)c4c3C2=O)NC(=O)/C(C)=C\C=C\[C@H](C)[C@H](O)[C@@H](C)[C@@H](O)[C@@H](C)[C@H](OC(C)=O)[C@@H]1C,,H37RV,,MIC50,0.06 µg/mL
O=c1c2cc(C(F)(F)F)ncc2[nH]c(=S)n1Cc1cccnc1,,H37RV,,MIC90,45.5 µM
CCC(NC(=O)c1sc2nc(-c3ccc(OC)cc3)cc(C(F)(F)F)c2c1N)c1ccccc1 (stereo not drawn),,H37RV,,IC50,0.55 µM
CCCCCCC#Cc1cncc(-c2nnc(SCc3cc([N+](=O)[O-])cc([N+](=O)[O-])c3)n2CCOC2OC(CN)C(O)C2O)c1 (stereo not drawn),resazurin,ERDMAN,,IC50,18 µM
Cc1ccc(CCNc2cc(-c3nccs3)nc3nncn23)cc1,,H37RV,5 days,MIC,32 µM
O=c1c2cc(Cl)c(CF)cc2[nH]c(=S)n1Cc1cccnc1,,H37RV,,MIC90,6.72 µM
COc1ccc(-c2cc(C(F)(F)F)c3c(N)c(C(=O)N4CCCC4)sc3n2)cc1,,H37RV,,IC50,> 50 µM
NCC[C@H](O)C(=O)N[C@@H]1C[C@H](N)[C@@H](O[C@H]2O[C@H](CN)[C@@H](O)[C@H](O)[C@H]2O)[C@H](O)[C@H]1O[C@H]1O[C@H](CO)[C@@H](O)[C@H](N)[C@H]1O,,H37RV,,MIC90,3.3 µg/mL
COc1ccc(-c2cc(C(F)(F)F)c3c(N)c(C(=O)N4CCCC4(C)C)sc3n2)cc1,,H37RV,,IC50,> 100 µM
NC(=O)c1cncc(Cn2c(=S)[nH]c3ccc(Cl)cc3c2=O)c1,,H37RV,,MIC90,63 µM
NNC(=O)c1ccncc1,,H37RV,,MIC,0.125 µg/mL
O=C(O)c1cc2[nH]c(=S)n(Cc3cccnc3)c(=O)c2cc1Cl,,H37RV,,MIC90,> 100 µM
Cc1ccc(-c2cc(NCCc3ccc(F)cc3)n3cnnc3n2)o1,,H37RV,,MIC,19 µM
CCCCCCC#Cc1cncc(-c2nnc(SCc3ccc([N+](=O)[O-])o3)n2CCO)c1,resazurin,ERDMAN,,IC50,1.3 µM
NC(=O)c1cc(Br)ccc1OCCc1cccc(F)c1,,,,IC50,2 µM
O=C(OCc1cc2[nH]c(=S)n(Cc3cncnc3)c(=O)c2cc1Cl)Oc1ccccc1,,H37RV,,MIC90,1.94 µM
CCCCCCC#Cc1cncc(-c2nnc(SCc3ccc(Cl)cc3)n2CCCN)c1,resazurin,ERDMAN,,IC50,29 µM
Nc1c(C(=O)NCc2ccccc2)sc2nc(-c3ccccc3)ccc12,,H37RV,,IC50,42 µM
CC(=O)c1ccc(OCCc2cccc(F)c2)c(C(N)=O)c1,,,,IC50,1.3 µM
FC(F)(F)c1ccc(CCNc2cc(-c3cccs3)nc3nncn23)cc1,,H37RV,,MIC,0.31 µM
CCCCCCC#Cc1cncc(-c2nnc(SCc3cc([N+](=O)[O-])cc([N+](=O)[O-])c3)n2CCCN)c1,resazurin,ERDMAN,,IC50,3.2 µM
Nc1c(C(=O)N2CCOCC2)sc2nc(-c3ccccc3)ccc12,,H37RV,,IC50,46 µM
NNC(=O)c1ccncc1,,H37RV,,MIC90,0.81 µg/mL
CCc1cc(=O)c2c(OCC3CO3)c3ccoc3c(OC)c2o1 (stereo not drawn),resazurin,H37RV,21 days,MIC,128 µg/mL
c1ccc(-c2cc(Nc3ccc(N4CCOCC4)cc3)n3cnnc3n2)nc1,,H37RV,,MIC,> 100 µM
COC(=O)OCc1cc2[nH]c(=S)n(Cc3cncnc3)c(=O)c2cc1Cl,,H37RV,,MIC90,1.84 µM
c1ccc(-c2cc(NCCC34CC5CC(CC(C5)C3)C4)n3cnnc3n2)nc1,,H37RV,,MIC,11 µM
CCc1cc(=O)c2c(OCC(O)CN3CCCCC3)c3ccoc3c(OC)c2o1 (stereo not drawn),resazurin,,21 days,MIC,32 µg/mL
CO[C@H]1/C=C/O[C@@]2(C)Oc3c(C)c(O)c4c(O)c(c(/C=N/N5CCN(C)CC5)c(O)c4c3C2=O)NC(=O)/C(C)=C\C=C\[C@H](C)[C@H](O)[C@@H](C)[C@@H](O)[C@@H](C)[C@H](OC(C)=O)[C@@H]1C,,H37RA,,MIC90,0.01 µM
Cc1ccc(CCNc2cc(-c3ccc(C)o3)nc3nncn23)cc1,,H37RV,,MIC,0.36 µM
Nc1c(C(=O)Nc2cccnc2)sc2nc(-c3ccccc3)cc(C(F)(F)F)c12,,H37RV,,IC50,> 100 µM
N#Cc1cc2c(=O)n(Cc3cccnc3)c(=S)[nH]c2cn1,,H37RV,,MIC90,85.8 µM
COc1ccc(CCNc2cc(-c3ccccn3)nc3cc(C4CC4)nn23)cc1,,H37RV,,MIC,42 µM
COCCNC(=O)c1sc2nc(-c3ccc(OC)cc3)cc(C(F)(F)F)c2c1N,,H37RV,,IC50,> 100 µM
